According to ChEMBL document CHEMBL4725340, “New coumarin-benzotriazole based hybrid molecules as inhibitors of acetylcholinesterase and amyloid aggregation” (Bioorg Med Chem Lett, 2020):
The source made the active and inactive calls. The rule behind the calls is not given here.

Experiments:
[1] = biological target: Amyloid-beta precursor protein (Homo sapiens) (UniProt P05067); test: Inhibition of copper-induced amyloid beta (1 to 42) (unknown origin) aggregation at 50 uM by thioflavin T based fluorescence assay relative to control
How it was run: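 Thioflavin T fluorescence assay of copper-mediated Aβ1-42 aggregation; test sample at 50 μM; curcumin as reference anti-amyloidogenic agent; percentage inhibition of aggregation estimated.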

Acetylcholinesterase [2] = biological target: T1, Acetylcholinesterase (Electrophorus electricus, UniProt O42275); test: Inhibition of electric eel AChE by Ellman's method
Cholinesterase = Cholinesterase (Equus caballus, UniProt P81908); test: Inhibition of equine serum BuChE by Ellman's method
How it was run: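 Ellman's method with equine serum BuChE, run as for AChE; triplicate experiments; IC50 (50% inhibitory concentration) as mean ± SD of three independent experiments.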

SH-SY5Y = test: Cytotoxicity against human SH-SY5Y cells at 0.001 to 100 uM after 24 hrs by MTT assay
[3] = biological target: Acetylcholinesterase (Electrophorus electricus) (UniProt O42275); test: Mixed type inhibition of electric eel AChE assessed as increase in Km by reciprocal Lineweaver-Burk plot analysis
How it was run: (§1)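 Kinetics with electric eel AChE (Ellman's method): no inhibitor plus three inhibitor concentrations, substrate varied over […] (so in the source); double-reciprocal Lineweaver-Burk plots overlaid; slope/intercept changes and intersection quadrant used to assign inhibition type; Ki calculated from the plots.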

[4] = Metal chelating activity assessed as compound-Fe2+ complex formation by measuring blue shift in absorption intensity at 5 uM by UV spectra analysis
[5] = Metal chelating activity assessed as formation of Cu2+-compound complex stoichiometry ratio of 2:1 at 5 uM in presence of CuCl2 by UV spectra analysis
[6] = biological target: Acetylcholinesterase (Electrophorus electricus) (UniProt O42275); test: Mixed type inhibition of electric eel AChE assessed as decrease in Vmax by reciprocal Lineweaver-Burk plot analysis; how it was run: as §1
[7] = Metal chelating activity assessed as compound-Zn2+ complex formation by measuring blue shift in absorption intensity at 5 uM by UV spectra analysis
DNA [8] = test: Protection against Fenton reagent-induced Escherichia coli plasmid pBR322 DNA cleavage assessed as reduction in supercoiled circular DNA(1) form to linear circular DNA(3) at 0.2 to 1 mM; format: nucleic-acid assay; conditions: dose mM 0.2-1
Acetylcholinesterase [9] = biological target: T1, Acetylcholinesterase; test: Mixed type inhibition of electric eel AChE assessed as inhibition constant using varying levels of acetylthiocholine as substrate by reciprocal Lineweaver-Burk plot analysis; how it was run: as §1
DNA [10] = test: Protection against Fenton reagent-induced Escherichia coli plasmid pBR322 DNA cleavage assessed as reduction in supercoiled circular DNA(1) form to open circular DNA(2) at 0.2 to 1 mM; format: nucleic-acid assay; conditions: dose mM 0.2-1
[11] = Metal chelating activity assessed as compound-Mg2+ complex formation by measuring blue shift in absorption intensity at 5 uM by UV spectra analysis
[12] = biological target: Cholinesterase (Equus caballus) (UniProt P81908); test: Inhibition of equine serum BuChE at 50 to 100 uM by Ellman's method; conditions: dose microM 50-100
How it was run: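 Equine serum BuChE by Ellman's method, with the test compound at two additional single concentrations, 50 and 100 μM; inhibition read at each.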

[13] = Metal chelating activity assessed as compound-Cu2+ complex formation by measuring blue shift in absorption intensity at 5 uM by UV spectra analysis

Sequence of Cholinesterase (P81908 whole entry): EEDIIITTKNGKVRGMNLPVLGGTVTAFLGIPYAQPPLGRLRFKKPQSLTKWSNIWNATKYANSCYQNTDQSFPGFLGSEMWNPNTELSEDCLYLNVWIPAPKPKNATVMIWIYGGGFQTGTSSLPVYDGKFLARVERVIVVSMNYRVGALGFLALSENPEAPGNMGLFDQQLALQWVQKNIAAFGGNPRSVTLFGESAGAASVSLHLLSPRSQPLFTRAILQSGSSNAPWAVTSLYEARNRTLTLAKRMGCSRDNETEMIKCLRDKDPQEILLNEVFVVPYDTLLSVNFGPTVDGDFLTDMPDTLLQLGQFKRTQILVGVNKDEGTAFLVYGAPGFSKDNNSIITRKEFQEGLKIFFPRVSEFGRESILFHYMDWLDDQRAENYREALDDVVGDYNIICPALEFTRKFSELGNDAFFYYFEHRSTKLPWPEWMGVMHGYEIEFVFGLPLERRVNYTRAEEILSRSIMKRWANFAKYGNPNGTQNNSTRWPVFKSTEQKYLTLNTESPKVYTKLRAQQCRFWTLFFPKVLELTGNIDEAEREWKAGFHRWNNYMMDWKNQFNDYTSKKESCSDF
Sequence of Amyloid-beta precursor protein (Homo sapiens) (P05067 whole entry): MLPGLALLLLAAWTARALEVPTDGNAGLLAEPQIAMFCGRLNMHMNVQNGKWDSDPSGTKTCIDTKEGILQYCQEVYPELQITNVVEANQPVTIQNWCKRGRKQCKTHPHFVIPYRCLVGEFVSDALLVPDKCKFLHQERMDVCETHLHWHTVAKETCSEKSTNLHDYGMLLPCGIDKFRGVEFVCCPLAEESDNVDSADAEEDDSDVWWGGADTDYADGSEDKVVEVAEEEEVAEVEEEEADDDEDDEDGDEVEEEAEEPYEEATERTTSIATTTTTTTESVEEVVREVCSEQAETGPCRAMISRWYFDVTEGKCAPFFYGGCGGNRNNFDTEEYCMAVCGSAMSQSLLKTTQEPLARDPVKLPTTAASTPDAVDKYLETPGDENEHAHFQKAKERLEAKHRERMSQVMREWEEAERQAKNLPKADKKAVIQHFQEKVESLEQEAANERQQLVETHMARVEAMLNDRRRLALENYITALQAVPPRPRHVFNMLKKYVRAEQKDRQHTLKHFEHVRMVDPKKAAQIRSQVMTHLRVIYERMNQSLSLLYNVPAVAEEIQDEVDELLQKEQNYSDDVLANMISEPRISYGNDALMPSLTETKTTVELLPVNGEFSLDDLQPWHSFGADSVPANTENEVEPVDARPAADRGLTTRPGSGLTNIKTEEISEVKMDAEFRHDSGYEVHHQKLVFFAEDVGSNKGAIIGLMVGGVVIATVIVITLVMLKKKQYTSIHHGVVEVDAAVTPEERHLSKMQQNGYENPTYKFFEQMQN
T1 sequence (O42275 whole entry): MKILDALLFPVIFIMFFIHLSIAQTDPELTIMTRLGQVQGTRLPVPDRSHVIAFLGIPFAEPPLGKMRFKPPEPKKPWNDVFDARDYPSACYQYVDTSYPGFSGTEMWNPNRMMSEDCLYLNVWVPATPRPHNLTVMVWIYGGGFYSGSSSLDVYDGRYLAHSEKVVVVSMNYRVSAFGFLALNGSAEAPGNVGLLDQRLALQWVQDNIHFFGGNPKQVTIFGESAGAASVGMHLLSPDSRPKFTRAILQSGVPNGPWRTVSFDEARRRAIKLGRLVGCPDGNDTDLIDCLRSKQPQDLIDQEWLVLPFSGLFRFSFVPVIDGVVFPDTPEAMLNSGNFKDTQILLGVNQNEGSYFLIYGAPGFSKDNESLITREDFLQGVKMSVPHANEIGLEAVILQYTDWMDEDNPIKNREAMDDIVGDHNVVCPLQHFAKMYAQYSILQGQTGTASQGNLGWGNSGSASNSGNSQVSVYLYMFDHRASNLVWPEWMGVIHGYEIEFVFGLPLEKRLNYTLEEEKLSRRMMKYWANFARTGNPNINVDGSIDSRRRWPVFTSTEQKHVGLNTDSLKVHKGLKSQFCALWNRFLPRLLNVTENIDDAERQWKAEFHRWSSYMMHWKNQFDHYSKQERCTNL
Sequence of Acetylcholinesterase (Electrophorus electricus) (O42275 24-633 limits assumed): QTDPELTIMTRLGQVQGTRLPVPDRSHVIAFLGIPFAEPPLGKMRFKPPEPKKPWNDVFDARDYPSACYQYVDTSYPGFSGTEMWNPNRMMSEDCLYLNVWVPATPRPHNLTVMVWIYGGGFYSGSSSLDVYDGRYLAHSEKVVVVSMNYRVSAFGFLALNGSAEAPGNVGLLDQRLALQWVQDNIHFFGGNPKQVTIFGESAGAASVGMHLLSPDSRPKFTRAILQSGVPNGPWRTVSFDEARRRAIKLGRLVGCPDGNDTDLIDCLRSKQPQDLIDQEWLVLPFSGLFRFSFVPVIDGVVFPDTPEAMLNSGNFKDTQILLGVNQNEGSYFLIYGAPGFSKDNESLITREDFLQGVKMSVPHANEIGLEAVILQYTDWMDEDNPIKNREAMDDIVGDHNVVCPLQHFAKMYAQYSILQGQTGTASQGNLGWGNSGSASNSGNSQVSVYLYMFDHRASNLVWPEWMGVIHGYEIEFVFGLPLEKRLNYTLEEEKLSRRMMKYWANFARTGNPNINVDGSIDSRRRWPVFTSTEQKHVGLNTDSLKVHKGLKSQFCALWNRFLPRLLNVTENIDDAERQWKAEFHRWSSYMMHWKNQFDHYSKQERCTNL
Sequence of Cholinesterase (Equus caballus) (P81908 whole entry): as the sequence (P81908 whole entry) above

Compound | inhibition [1] | IC50 (Acetylcholinesterase [2]) | IC50 (Cholinesterase) | further results
O=c1cc(OCCCCCn2cc(Cn3nnc4ccccc43)nn2)c2ccccc2o1 | 11.4% | 1.14 µM | ≥ 10 µM | 
O=c1cc(OCCn2cc(Cn3nc4ccccc4n3)nn2)c2ccccc2o1 | < 10% | 1.89 µM | ≥ 10 µM | 
O=c1ccc2ccc(OCCn3cc(Cn4nc5ccccc5n4)nn3)cc2o1 | < 10% | 1.18 µM | ≥ 10 µM | 
O=c1ccc2ccc(OCCCCn3cc(COn4nnc5ccccc54)nn3)cc2o1 | < 10% | ≥ 10 µM | ≥ 10 µM | 
O=c1cc(OCCCCCn2cc(Cn3nc4ccccc4n3)nn2)c2ccccc2o1 | < 10% | 4.81 µM | ≥ 10 µM | 
O=c1cc(OCCCCCCn2cc(COn3nnc4ccccc43)nn2)c2ccccc2o1 | < 10% | ≥ 10 µM | ≥ 10 µM | 
O=c1ccc2ccc(OCCn3cc(COn4nnc5ccccc54)nn3)cc2o1 | 11.4% | 2.01 µM | ≥ 10 µM | 
O=c1ccc2ccc(OCCCCCCn3cc(Cn4nc5ccccc5n4)nn3)cc2o1 | < 10% | ≥ 10 µM | ≥ 10 µM | 
COc1cc2c(cc1OC)C(=O)C(CC1CCN(Cc3ccccc3)CC1)C2 (stereo not drawn) [DONEPEZIL] |  |  |  | Activity (SH-SY5Y): Non-Toxic
O=c1ccc2ccc(OCCCCCn3cc(Cn4nnc5ccccc54)nn3)cc2o1 | < 10% | 5.43 µM | ≥ 10 µM | 
O=c1cc(OCCCn2cc(COn3nnc4ccccc43)nn2)c2ccccc2o1 | < 10% | 1.32 µM | ≥ 10 µM | 
O=c1cc(OCCCCCCn2cc(Cn3nnc4ccccc43)nn2)c2ccccc2o1 | < 10% | 5.42 µM | ≥ 10 µM | 
O=c1cc(OCCCn2cc(Cn3nnc4ccccc43)nn2)c2ccccc2o1 | 34.3% | 0.059 µM | ≥ 10 µM | inhibition [3]: Active; Activity [4]: Active; Activity [5]: Active; inhibition [6]: Active; Activity [7]: Active; Activity (DNA [8]): Active; Ki (Acetylcholinesterase [9]): 41.7 pM; Activity (DNA [10]): Active; Activity [11]: inactive; inhibition [12]: Active; Activity [13]: Active; Activity (SH-SY5Y): Non-Toxic
O=c1cc(OCCCCCn2cc(COn3nnc4ccccc43)nn2)c2ccccc2o1 | < 10% | ≥ 10 µM | ≥ 10 µM | 
O=c1cc(OCCCCn2cc(COn3nnc4ccccc43)nn2)c2ccccc2o1 | < 10% | 3.23 µM | ≥ 10 µM | 
O=c1cc(OCCCCn2cc(Cn3nc4ccccc4n3)nn2)c2ccccc2o1 | < 10% | 2.09 µM | ≥ 10 µM | 

Compound | inhibition [1] | IC50 (Acetylcholinesterase [2]) | IC50 (Cholinesterase) | further results
O=c1ccc2ccc(OCCCn3cc(COn4nnc5ccccc54)nn3)cc2o1 | < 10% | 1.98 µM | ≥ 10 µM | 
O=c1cc(OCCCn2cc(Cn3nc4ccccc4n3)nn2)c2ccccc2o1 | < 10% | 1.67 µM | ≥ 10 µM | 
O=c1ccc2ccc(OCCCn3cc(Cn4nc5ccccc5n4)nn3)cc2o1 | < 10% | 1.16 µM | ≥ 10 µM | 
O=c1ccc2ccc(OCCCCCn3cc(Cn4nc5ccccc5n4)nn3)cc2o1 | < 10% | ≥ 10 µM | ≥ 10 µM | 
O=c1ccc2ccc(OCCCn3cc(Cn4nnc5ccccc54)nn3)cc2o1 | 15.9% | 2.92 µM | ≥ 10 µM | 
O=c1ccc2ccc(OCCn3cc(Cn4nnc5ccccc54)nn3)cc2o1 | 29.4% | 2.11 µM | ≥ 10 µM | 
O=c1ccc2ccc(OCCCCCCn3cc(COn4nnc5ccccc54)nn3)cc2o1 | < 10% | ≥ 10 µM | ≥ 10 µM | 
O=c1ccc2ccc(OCCCCn3cc(Cn4nc5ccccc5n4)nn3)cc2o1 | < 10% | 5.44 µM | ≥ 10 µM | 
O=c1ccc2ccc(OCCCCCn3cc(COn4nnc5ccccc54)nn3)cc2o1 | < 10% | ≥ 10 µM | ≥ 10 µM | 
O=c1cc(OCCn2cc(COn3nnc4ccccc43)nn2)c2ccccc2o1 | 16.2% | 4.32 µM | ≥ 10 µM | 
O=c1cc(OCCn2cc(Cn3nnc4ccccc43)nn2)c2ccccc2o1 | 36.7% | 0.097 µM | ≥ 10 µM | 
O=c1ccc2ccc(OCCCCCCn3cc(Cn4nnc5ccccc54)nn3)cc2o1 | < 10% | ≥ 10 µM | ≥ 10 µM | 
O=c1cc(OCCCCn2cc(Cn3nnc4ccccc43)nn2)c2ccccc2o1 | 22.4% | 0.234 µM | ≥ 10 µM | 
O=c1cc(OCCCCCCn2cc(Cn3nc4ccccc4n3)nn2)c2ccccc2o1 | < 10% | 6.23 µM | ≥ 10 µM | 
O=c1ccc2ccc(OCCCCn3cc(Cn4nnc5ccccc54)nn3)cc2o1 | 11.4% | 4.33 µM | ≥ 10 µM | 
